Laboratory results: ChEMBL document CHEMBL1154388

Experiments:
[1] = target: T1, Metabotropic glutamate receptor 5 (Rattus norvegicus, UniProt P31424); test: Antagonist activity at rat mGluR5 expressed in HEK293 cells by calcium mobilization assay; type: functional, cell-based
Summary of the method: (§1)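 Rat mGluR5 in HEK293A cells and rat mGluR1 in BHK cells were loaded with a Ca²⁺-sensitive fluorescent dye and washed. Compound was added 3 s after baseline and incubated for 140 s.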

[2] = target: Metabotropic glutamate receptor 5 (Rattus norvegicus) (UniProt P31424); test: Positive allosteric modulator activity at rat mGluR5 receptor expressed in HEK293 cells assessed as potentiation of glutamate-induced response at 30 uM relative to glutamate; type: cell-based
Summary of the method: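 In mGluR5-expressing HEK293A cells in the calcium mobilization assay, response amplitude with test compound present is expressed as a percentage of the maximal response to glutamate. Values are the average of n≥3.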

[3] = target: Metabotropic glutamate receptor 1 (Rattus norvegicus, UniProt P23385); test: Antagonist activity at rat mGluR1 expressed in BHK cells by calcium mobilization assay; type: functional, cell-based; summary of the method: as §1
[4] = target: T1, Metabotropic glutamate receptor 5; test: Displacement of [3H]3methoxy-5-(pyridin-2-ylethynyl)pyridine from rat mGluR5
[5] = target: T1, Metabotropic glutamate receptor 5; test: (§2) Positive allosteric modulator activity at rat mGluR5 receptor expressed in HEK293 cells assessed as potentiation of glutamate-induced response; type: cell-based
[6] = target: Metabotropic glutamate receptor 5 (Rattus norvegicus) (UniProt P31424); test: as §2; type: cell-based

Sequence of Metabotropic glutamate receptor 1 (P23385 whole entry): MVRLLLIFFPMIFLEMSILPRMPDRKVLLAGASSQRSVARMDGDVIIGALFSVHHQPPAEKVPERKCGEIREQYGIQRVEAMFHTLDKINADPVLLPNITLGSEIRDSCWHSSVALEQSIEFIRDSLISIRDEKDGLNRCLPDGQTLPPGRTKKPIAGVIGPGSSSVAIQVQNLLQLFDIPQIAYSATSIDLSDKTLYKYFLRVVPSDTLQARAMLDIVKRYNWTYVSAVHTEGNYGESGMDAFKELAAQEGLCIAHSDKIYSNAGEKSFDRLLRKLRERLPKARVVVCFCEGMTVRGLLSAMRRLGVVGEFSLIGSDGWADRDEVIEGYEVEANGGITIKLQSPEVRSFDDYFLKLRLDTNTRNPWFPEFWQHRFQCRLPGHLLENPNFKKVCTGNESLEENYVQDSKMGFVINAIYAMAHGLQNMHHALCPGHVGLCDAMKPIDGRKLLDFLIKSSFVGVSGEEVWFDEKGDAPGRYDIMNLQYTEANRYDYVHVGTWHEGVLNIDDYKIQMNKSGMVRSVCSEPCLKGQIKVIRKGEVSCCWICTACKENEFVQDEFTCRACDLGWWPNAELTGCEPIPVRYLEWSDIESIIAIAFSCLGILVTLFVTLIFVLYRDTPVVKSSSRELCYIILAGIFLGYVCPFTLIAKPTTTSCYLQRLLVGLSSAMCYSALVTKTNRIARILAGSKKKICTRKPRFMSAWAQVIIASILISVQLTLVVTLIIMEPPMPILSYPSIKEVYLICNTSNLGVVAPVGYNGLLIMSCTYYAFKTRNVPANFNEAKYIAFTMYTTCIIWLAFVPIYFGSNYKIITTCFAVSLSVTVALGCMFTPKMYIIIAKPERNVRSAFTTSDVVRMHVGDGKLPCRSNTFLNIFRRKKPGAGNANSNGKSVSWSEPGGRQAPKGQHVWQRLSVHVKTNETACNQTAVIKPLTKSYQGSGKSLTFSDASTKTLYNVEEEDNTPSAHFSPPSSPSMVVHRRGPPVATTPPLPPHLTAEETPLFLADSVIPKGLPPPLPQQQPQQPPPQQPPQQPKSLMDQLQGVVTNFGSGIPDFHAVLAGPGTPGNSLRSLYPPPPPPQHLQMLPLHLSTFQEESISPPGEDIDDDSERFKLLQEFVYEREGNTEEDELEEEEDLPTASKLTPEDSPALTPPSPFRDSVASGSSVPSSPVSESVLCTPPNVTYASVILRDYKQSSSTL
Sequence of Metabotropic glutamate receptor 5 (Rattus norvegicus) (P31424 21-1203 limits assumed): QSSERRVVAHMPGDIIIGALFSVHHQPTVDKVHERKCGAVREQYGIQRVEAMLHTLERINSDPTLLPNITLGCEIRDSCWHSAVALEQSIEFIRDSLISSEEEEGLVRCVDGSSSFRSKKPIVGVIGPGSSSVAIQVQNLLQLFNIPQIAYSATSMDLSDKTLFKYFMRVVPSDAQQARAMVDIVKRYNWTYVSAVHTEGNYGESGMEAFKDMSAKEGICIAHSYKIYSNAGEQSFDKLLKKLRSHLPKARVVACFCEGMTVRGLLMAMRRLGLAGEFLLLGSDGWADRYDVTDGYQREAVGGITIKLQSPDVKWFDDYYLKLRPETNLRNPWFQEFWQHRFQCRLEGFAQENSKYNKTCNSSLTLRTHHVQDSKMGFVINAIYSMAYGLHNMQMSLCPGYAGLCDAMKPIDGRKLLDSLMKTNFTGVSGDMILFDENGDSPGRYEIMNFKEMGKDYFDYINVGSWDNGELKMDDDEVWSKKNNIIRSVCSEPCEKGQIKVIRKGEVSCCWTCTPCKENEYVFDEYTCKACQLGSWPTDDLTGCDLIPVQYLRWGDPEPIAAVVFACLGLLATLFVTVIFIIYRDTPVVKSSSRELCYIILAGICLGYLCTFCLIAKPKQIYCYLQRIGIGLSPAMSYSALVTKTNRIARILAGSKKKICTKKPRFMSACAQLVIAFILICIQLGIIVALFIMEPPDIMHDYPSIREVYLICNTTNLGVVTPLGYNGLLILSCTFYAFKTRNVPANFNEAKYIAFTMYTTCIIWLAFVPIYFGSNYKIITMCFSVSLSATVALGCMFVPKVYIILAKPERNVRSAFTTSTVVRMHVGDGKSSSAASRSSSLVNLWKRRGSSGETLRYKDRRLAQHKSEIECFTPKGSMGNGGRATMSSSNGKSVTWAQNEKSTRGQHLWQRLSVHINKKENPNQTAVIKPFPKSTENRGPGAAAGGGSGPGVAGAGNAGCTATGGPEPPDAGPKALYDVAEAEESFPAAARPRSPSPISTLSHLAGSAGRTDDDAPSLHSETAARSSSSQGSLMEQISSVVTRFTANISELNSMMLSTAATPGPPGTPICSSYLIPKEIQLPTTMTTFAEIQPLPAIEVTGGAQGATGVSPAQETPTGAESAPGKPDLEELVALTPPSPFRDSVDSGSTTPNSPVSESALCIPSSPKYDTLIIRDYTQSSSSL
T1 sequence (P31424 whole entry): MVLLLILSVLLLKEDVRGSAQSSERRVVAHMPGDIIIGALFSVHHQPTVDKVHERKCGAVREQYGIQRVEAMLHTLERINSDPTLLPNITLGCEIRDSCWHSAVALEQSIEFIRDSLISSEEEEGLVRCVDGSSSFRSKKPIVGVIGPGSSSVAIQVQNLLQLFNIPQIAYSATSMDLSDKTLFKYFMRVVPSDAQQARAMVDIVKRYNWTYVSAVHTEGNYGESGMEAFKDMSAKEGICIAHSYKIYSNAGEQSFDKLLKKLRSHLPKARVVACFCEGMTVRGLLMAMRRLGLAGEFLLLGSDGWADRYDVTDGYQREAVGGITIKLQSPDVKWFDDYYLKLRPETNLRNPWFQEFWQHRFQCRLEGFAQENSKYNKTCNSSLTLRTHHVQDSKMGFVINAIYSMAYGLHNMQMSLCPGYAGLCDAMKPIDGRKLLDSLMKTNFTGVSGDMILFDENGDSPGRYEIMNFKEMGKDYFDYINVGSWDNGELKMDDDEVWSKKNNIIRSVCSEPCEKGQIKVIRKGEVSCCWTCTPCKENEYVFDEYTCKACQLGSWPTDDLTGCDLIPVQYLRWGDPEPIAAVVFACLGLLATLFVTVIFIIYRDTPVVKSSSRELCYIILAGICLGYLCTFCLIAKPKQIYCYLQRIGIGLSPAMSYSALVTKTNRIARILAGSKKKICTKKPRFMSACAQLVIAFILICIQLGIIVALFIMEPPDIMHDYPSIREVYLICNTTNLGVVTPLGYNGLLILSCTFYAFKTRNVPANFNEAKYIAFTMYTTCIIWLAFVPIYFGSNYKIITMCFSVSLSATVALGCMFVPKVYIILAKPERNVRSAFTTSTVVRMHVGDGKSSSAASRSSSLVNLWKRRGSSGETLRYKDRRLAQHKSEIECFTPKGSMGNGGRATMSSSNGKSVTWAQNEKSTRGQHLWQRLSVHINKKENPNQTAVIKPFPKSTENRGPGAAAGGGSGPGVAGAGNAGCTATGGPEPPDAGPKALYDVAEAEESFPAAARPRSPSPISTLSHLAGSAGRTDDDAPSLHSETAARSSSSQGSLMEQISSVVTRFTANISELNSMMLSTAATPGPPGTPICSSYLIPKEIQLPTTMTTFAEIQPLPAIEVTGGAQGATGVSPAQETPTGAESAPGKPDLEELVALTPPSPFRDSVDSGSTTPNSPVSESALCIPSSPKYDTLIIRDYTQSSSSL

Structure (SMILES) | IC50 [1] | Activity [2] | also measured
Brc1cccc(Oc2ncnc3ccc(Br)cc23)c1 | > 10 µM | 49% | 
Brc1ccc2ncnc(Nc3ccccc3)c2c1 | > 10 µM | 42% | 
COc1cccc(Nc2ncnc3ccc(F)cc23)c1 | > 10 µM | 50% | 
Clc1ccc2nccc(Nc3cccc(Br)c3)c2c1 | > 30 µM |  | 
Clc1ccc2ncnc(NCCc3ccccc3Cl)c2c1 | > 30 µM |  | 
Fc1ccc2ncnc(Nc3ccccc3)c2c1 | > 10 µM | 58% | 
Clc1ccc(CCNc2ncnc3ccc(Cl)cc23)cc1 | > 30 µM |  | 
COc1cccc(Nc2ncnc3ccc(Br)cc23)c1 | > 10 µM | 34% | 
Clc1cccc(CNc2ncnc3ccc(Cl)cc23)c1 | > 30 µM |  | 
Fc1ccc2ncnc(Nc3ccc(F)c(Cl)c3)c2c1 | > 10 µM |  | 
Clc1ccc(CNc2ncnc3ccc(Cl)cc23)cc1 | > 30 µM |  | 
N#Cc1ccc2ncnc(Nc3cccc(Cl)c3)c2c1 | > 10 µM | 35% | 
CCc1cccc(Nc2ncnc3ccc(F)cc23)c1 |  |  | EC50 [5]: > 10 µM; Activity [6]: 52%
Clc1ccc2ncnc(Nc3ccccc3)c2c1 | > 10 µM | 31% | 
Fc1cc(Cl)cc(Nc2ncnc3ccc(F)cc23)c1 | > 10 µM | 56% | 
Clc1ccc2ncnc(Sc3cccc(Br)c3)c2c1 | > 30 µM |  | 
Clc1ccc2ncnc(NCCc3ccccc3)c2c1 | > 10 µM | 59% | 
CN(c1cccc(Br)c1)c1ncnc2ccc(Cl)cc12 | > 30 µM |  | 
Brc1cccc(Sc2ncnc3ccc(Br)cc23)c1 | > 30 µM |  | 
Fc1ccc2ncnc(Nc3cccc(C(F)(F)F)c3)c2c1 | > 10 µM | 32% | 
Clc1cccc(CCNc2ncnc3ccc(Cl)cc23)c1 | > 30 µM |  | 
Clc1ccc2ncnc(NCc3ccccc3)c2c1 | > 30 µM |  | 
CN(c1cccc(Br)c1)c1ncnc2ccc(Br)cc12 | > 30 µM |  | 
Clc1ccc2ncnc(NCc3ccccc3Cl)c2c1 | > 30 µM |  | 

Continued by falling IC50 [1], values first:

IC50 [1] | Activity [2] | Structure (SMILES) | also measured
6.57 µM | 14% | Clc1ccc2ncnc(Oc3cccc(Br)c3)c2c1 | 
4.33 µM | 5.4% | Brc1cccc(Nc2nccc3ccc(Br)cc23)c1 | 
3.72 µM | 5.2% | Fc1ccc2ncnc(Nc3cccc(Cl)c3F)c2c1 | 
1.97 µM | 8.8% | Fc1cccc(Nc2ncnc3ccc(Br)cc23)c1 | 
1.72 µM | 3.2% | FC(F)(F)c1cccc(Nc2ncnc3ccc(Br)cc23)c1 | 
1.51 µM | 13% | COc1ccc2ncnc(Nc3cccc(Cl)c3)c2c1 | 
1.37 µM | 3.5% | N#Cc1cccc(Nc2ncnc3ccc(F)cc23)c1 | 
1.35 µM | 3.5% | Cc1cccc(Nc2ncnc3ccc(F)cc23)c1 | 
0.311 µM | 0.9% | Fc1ccc2ncnc(Nc3cccc(Cl)c3)c2c1 | 
0.274 µM | 2.4% | O=[N+]([O-])c1ccc2ncnc(Nc3cccc(Cl)c3)c2c1 | 
0.256 µM | 1.5% | Clc1cccc(Nc2ncnc3ccc(Br)cc23)c1 | IC50 [3]: 398 nM; Ki [4]: 116 nM
0.246 µM | 1.2% | Cc1cccc(Nc2ncnc3ccc(Br)cc23)c1 | 
0.174 µM | 2.5% | Brc1cccc(Nc2ncnc3ccc(Br)cc23)c1 | 
0.13 µM | 2.8% | Clc1cccc(Nc2ncnc3ccc(Cl)cc23)c1 | 
0.124 µM | 1.2% | Clc1ccc2ncnc(Nc3cccc(Br)c3)c2c1 | IC50 [3]: 955 nM; Ki [4]: 249 nM
0.096 µM | 0.6% | Fc1ccc2ncnc(Nc3cccc(Br)c3)c2c1 | IC50 [3]: 713 nM; Ki [4]: 736 nM
